Our source for the Activity values is ChEMBL document CHEMBL3414544, “PAINS in the assay: chemical mechanisms of assay interference and promiscuous enzymatic inhibition observed during a sulfhydryl-scavenging HTS” (J Med Chem, 2015).

Calls of active or inactive are those of the source.

A short description of series [1]: Fluorescence quenching in HTS buffer assessed as fluorescence signal reduction at 10 uM after 10 mins. Format: physicochemical.
For series [2], the target named is T1, Histone acetyltransferase RTT109 (Saccharomyces cerevisiae (strain ATCC 204508 / S288c) (Baker's yeast)) (UniProt Q07794).
T1 sequence (whole entry): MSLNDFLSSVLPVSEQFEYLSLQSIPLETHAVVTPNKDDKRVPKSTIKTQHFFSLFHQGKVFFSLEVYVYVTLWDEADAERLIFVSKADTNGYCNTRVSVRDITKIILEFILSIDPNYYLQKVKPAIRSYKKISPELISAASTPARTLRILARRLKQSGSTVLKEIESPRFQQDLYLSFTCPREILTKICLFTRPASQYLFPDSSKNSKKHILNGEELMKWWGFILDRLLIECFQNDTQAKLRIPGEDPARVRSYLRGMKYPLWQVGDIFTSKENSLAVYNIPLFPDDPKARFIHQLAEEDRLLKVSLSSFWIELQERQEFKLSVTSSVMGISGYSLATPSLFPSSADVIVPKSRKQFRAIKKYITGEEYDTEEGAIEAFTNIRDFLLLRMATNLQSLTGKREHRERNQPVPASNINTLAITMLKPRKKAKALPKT
The series is described as follows: Inhibition of Vps75-stimulated recombinant Saccharomyces cerevisiae histone acetyltransferase Rtt109 assessed as H3K27 acetylated product at […] after 45 mins by Slot bolt inhibiton assay.

A short description of series [3]: Fluorescence quenching in HTS buffer with […] CoA assessed as fluorescence signal reduction at 10 uM after 10 mins. The format is physicochemical.
The target of series [4] is T1, Histone acetyltransferase RTT109 (Saccharomyces cerevisiae (strain ATCC 204508 / S288c) (Baker's yeast)). The experiment in a line: Inhibition of Vps75-stimulated recombinant Saccharomyces cerevisiae histone acetyltransferase Rtt109 assessed as H3K56 acetylated product at […] after 45 mins by Slot bolt inhibiton assay.
Series [5] is described as follows: Fluorescence quenching in HTS buffer with 20 uM 7-diethylamino-3-(4'-maleimidyl-phenyl)-4-methylcoumarin assessed as fluorescence signal reduction at 10 uM after 10 mins. Format: physicochemical.
Series [6] can be described thus: Fluorescence quenching assessed as fluorescence signal reduction at 10 uM after 10 mins. Format: physicochemical. The method in brief:
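CPM (20 μM final) and CoA (5 μM final) reacted to completion in assay buffer (stable plateau, usually ~5 min); adduct solution added to wells preplated with compound; shaken 5 min, equilibrated 5 min at room temperature; fluorescence intensity read as percent signal reduction versus DMSO controls. Flagged as quencher at >20% signal reduction at 10 μM final compound.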

`O=S(=O)(C[n+]1sc(Nc2ccc(Cl)cc2Cl)nc1-c1ccccc1)c1ccccc1.[Cl-]`: the Activity entry in series [1], in series [3], in series [5] and in series [6] was “Not Active” throughout. The result in series [2] and in series [4] was Active.

Turning to `CC(C)c1ccc(S(=O)(=O)Nc2cc(Sc3nc[nH]n3)c(O)c3ccccc23)cc1`, the Activity result in series [1], in series [3], in series [5] and in series [6] was “Not Active” each time. The outcome in series [2] and in series [4] was Active.

Take `CCOc1ccc(Nc2nc(-c3ccc(C)cc3)[n+](Cc3ccc([N+](=O)[O-])cc3)s2)cc1.[Br-]`: the Activity result in series [1], in series [3], in series [5] and in series [6] was “Not Active” each time. In addition, the outcome in series [2] and in series [4] was Active.

For `O=C1CC(Sc2nnc(-c3ccccc3O)o2)C(=O)N1c1ccccc1` (stereo unspecified), the Activity result in series [1], in series [3], in series [5] and in series [6] was “Not Active” in each case. In addition, the result in series [2] and in series [4] was Active.

As to `Cn1c(Sc2ccc([N+](=O)[O-])c3nonc23)nnc1-c1ccccc1`, the Activity result in series [1], in series [3], in series [5] and in series [6] was “Not Active” each time. The result in series [2] and in series [4] was Active.

On to `O=C1CC(Sc2nnnn2-c2ccccc2)C(=O)N1c1ccc([N+](=O)[O-])cc1` (stereo unspecified), for which the Activity entry in series [1], in series [3], in series [5] and in series [6] was “Not Active” in each case. For the same molecule, the outcome in series [2] and in series [4] was Active.

Consider `O=[N+]([O-])c1cc(Br)c2nsnc2c1Sc1nnnn1C1CCCCC1`, for which the Activity entry in series [1], in series [3], in series [5] and in series [6] was “Not Active” each time. Moreover, the result in series [2] and in series [4] was Active.

As for `Cc1ccc(S(=O)(=O)C2=CS(=O)(=O)c3ccccc32)cc1`, the Activity result in series [1], in series [3], in series [5] and in series [6] was “Not Active” in each case. Besides, the result in series [2] and in series [4] was Active.

For the molecule `CCC(=O)OCCNc1cc(Sc2nnc(-c3ccccc3)s2)c2nonc2c1[N+](=O)[O-]`, the Activity result in series [1], in series [3], in series [5] and in series [6] was “Not Active” throughout. In addition, the outcome in series [2] and in series [4] was Active.

In the case of `O=S(=O)(Nc1ccc(O)c(Br)c1)c1ccc(Cl)cc1`, the Activity entry in series [1], in series [3], in series [5] and in series [6] was “Not Active” throughout. Also, the result in series [2] and in series [4] was inactive.

Take `Cc1ccc(-c2nnc(SC3CC(=O)N(c4ccc(Oc5ccccc5)cc4)C3=O)[nH]2)cc1` (stereo unspecified): the Activity entry in series [1], in series [3], in series [5] and in series [6] was “Not Active” each time. The outcome in series [2] and in series [4] was Active.
